High-throughput results as filed in PubChem.
An excerpt weighted towards active compounds, which were near 0.41% of everything screened.
Yeast superoxide – yeast age-related superoxide inhibition as caloric restriction mimetic; S. cerevisiae aged cells, superoxide DHE fluorescence; stronger effect = lower value; superoxide response (% of plate mean), % at 10 µM; 330,000 tested, 0.18% active; AID 2690;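 active = superoxide response under a set limit, about three screen SD below normal, cut at about 65% in these data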;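 note: yeast aged for seven days with compound at 30 °C before DHE staining; 100% = average MFI of all compound-treated wells on the plate with controls excluded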
T cell HTS – T cell immune modulators affecting CD8 T cell-vesicle binding; 2C CD8+ T cell-vesicle binding, flow cytometry; stronger effect = lower value; AID 2052; response (vesicle binding), % at 7 µM; 330,000 tested, 0.068% active;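 active = response, share of CD8 T cells binding vesicles, and their 90th percentile fluorescence all below set limits, cut at about 80% in these data, passing the limit was not always enough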;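 note: values below 100% mean blocked vesicle binding to the CD8+ T cells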
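Benchmarks: naked versus QL9-loaded vesicles / Assay system: purified 2C TCR transgenic mouse naive CD8+ T cells / Technique: high-throughput flow cytometry with anti-B7-1 and anti-CD8 staining / Timing: Cell–vesicle co-incubation 1.5 h at 37 °C, staining 20 min on ice / Read-out: percent CD8+ FL2 mean versus row control / Probe or stimulus: QL9-loaded Drosophila micro-vesicles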
S1P3 antag – antagonists of human S1P3 receptor | Q99500 | CHO S1P3 NFAT-BLA reporter, FRET fluorescence, antagonist mode | inhibition, % at 4.98 µM | 170,000 tested, 0.27% active | AID 485;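 active = inhibition above the plate cutoff, the mean inhibition of test wells on that plate plus 3 SD, cut at about 28% in these data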;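 note: cells challenged with S1P at its EC80 of 0.8 µM; blue over green emission ratio from cleaved BLA substrate after 4 h stimulation; 0% = S1P-stimulated wells and 100% = unstimulated DMSO-only wells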
Target sequence (Q99500 whole entry, looked up): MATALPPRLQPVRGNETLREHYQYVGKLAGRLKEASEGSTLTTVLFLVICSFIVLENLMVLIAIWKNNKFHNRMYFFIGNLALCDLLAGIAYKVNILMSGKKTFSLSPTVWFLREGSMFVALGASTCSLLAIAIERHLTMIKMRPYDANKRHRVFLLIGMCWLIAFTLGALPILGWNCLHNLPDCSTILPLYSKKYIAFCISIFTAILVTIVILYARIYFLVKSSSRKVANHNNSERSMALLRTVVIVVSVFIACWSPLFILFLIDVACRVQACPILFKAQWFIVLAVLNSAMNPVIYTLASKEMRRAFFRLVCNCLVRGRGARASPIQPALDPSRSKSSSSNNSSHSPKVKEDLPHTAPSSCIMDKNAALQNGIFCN
* marks the source's active call; other numbers are inactive results; i = inactive; nt = not tested or not shown.

SMILES	Yeast superoxide	T cell HTS	S1P3 antag
Cc1ccc(/C=C/C(=O)Nc2cc(S(=O)(=O)N3CCOCC3)ccc2N2CCOCC2)cc1	62*	330	nt
COCCN(C(=O)CSc1nnc(-c2ccccc2F)o1)c1c(N)n(CC(C)C)c(=O)[nH]c1=O	91	904	nt
CN(C)C(=O)N1CCC(C(=O)N2CCCC(C(=O)c3ccc(C(C)(C)C)cc3)C2)CC1 (stereo not given)	63*	291	4
Fc1ccccc1NC(=S)NCCc1cccc(Cl)c1	93	i	nt
C=CCn1c(C)nnc1SCC(=O)Nc1ccc2c(c1)OCCO2	104	207	nt
COCCN(C(=O)c1csnn1)C(C(=O)NC1CCCC1)c1ccccc1F (stereo not given)	99	243	nt
COc1ccccc1CNC(=O)C12CC3CC(CC(C3)C1)C2	62*	305	nt
Cc1cc2c(cc1S(=O)(=O)NCCc1ccccc1)NC(=O)CO2	103	20*	nt
O=C1OCC2=C1C(c1ccc(F)cc1)c1cc3c(cc1N2)OCO3 (stereo not given)	nt	nt	-2
C/C(Cn1nc([N+](=O)[O-])cc1C)=N\NC(=O)COc1ccc(Cl)cc1Cl	55*	294	12
CCN1CCN(S(=O)(=O)c2ccc(Cl)c(C(=O)NCc3ccco3)c2)CC1	95	139	nt
O=C(N[C@H]1C/C=C\C[C@@H](CC(=O)N(CCO)Cc2ccccc2)C(=O)N2CCC[C@H]2COC1=O)OCC1c2ccccc2-c2ccccc21	102	345	nt
Cc1nc(Cl)c(C(=O)NC(=O)NCc2ccccc2)c(C)c1Cl	88	0.0*	-8
COc1ccc(NC(C)=O)cc1S(=O)(=O)N(C)Cc1c(C)nn(-c2ccccc2)c1C	102	209	nt
O=C1c2oc3ccc(Br)cc3c(=O)c2C(c2cccnc2)N1Cc1ccco1 (stereo not given)	nt	nt	95*
COc1ccc(CNC(=O)C2CCC(CNS(=O)(=O)c3cccs3)CC2)cc1 (stereo not given)	100	190	nt
CC1CCN(C(=O)COC(=O)CCCN2C(=O)c3cccc4cccc(c34)C2=O)CC1	97	0.0*	nt
Cc1ccc(NC(=O)COC(=O)c2ccc(NC(=O)CC#N)cc2)cc1S(=O)(=O)N1CCOCC1	122	834	nt
Cc1ccsc1CN(C)C(=O)CN1C(=O)NC(c2ccccc2)(c2ccccc2)C1=O	103	422	nt
Cc1c(C(=O)OCCOC(C)C)[nH]c2c1C(=O)CC(c1ccco1)C2 (stereo not given)	101	86	54*
CCCCCCCCC(NC(=O)c1ccc(C#N)cc1)C(=O)NCCC (stereo not given)	114	244	nt
COc1ccc(C(=O)NC2CCc3ccccc32)cc1OC1CCN(C(C)=O)CC1 (stereo not given)	102	265	nt
Cc1cc(C)c(C(N)=O)c(Nc2cccc(Cl)c2C)n1	111	259	55*
COc1ccc(OC)c(C(=O)c2coc3ccc(O)c(CN(C)C)c23)c1	115	258	nt
Cc1cc(C)c(S(=O)(=O)Nc2ccc(O)cc2)cc1C	106	429	7
SMILES	Yeast superoxide	T cell HTS	S1P3 antag
COc1ccc(C(=O)NC(=S)NNC(=O)c2ccc3ccccc3n2)cc1	63*	346	-1
CCC(C)[C@H](NC(=O)[C@@H]1Cc2c([nH]c3ccccc23)C2c3ccccc3C(=O)N21)C(=O)NCC1CCCO1 (stereo not given in full)	146	307	nt
C=CCN=C1S/C(=C/c2cccc([N+](=O)[O-])c2)C(=O)N1CC=C	107	234	-2
O=C(Nc1nc2c(F)cc(F)cc2s1)C1CC(=O)N(Cc2ccco2)C1 (stereo not given)	96	630	2
CC(C)c1nnc(NC(=O)C2CCCCC2)s1	89	875	94*
Cc1ccccc1Cn1c(=O)n(Cc2ccco2)c(=O)c2ccccc21	118	106	55*
O=C(Cc1nnc(NC(=O)c2ccccc2)s1)N/N=C/c1cccc(O)c1	104	239	nt
O=C(CSCCc1ccccn1)Nc1ccccn1	103	410	1
O=C(Nc1ccc2ccccc2n1)c1ccccc1Cl	117	259	nt
O=C(CCCn1c(=S)[nH]c2ccccc2c1=O)NC1CCCC1	94	523	60*
O=C(Nc1ccc(N2CCOCC2)cc1)Nc1ccc2nc(-c3ccco3)c(-c3ccco3)nc2c1	81	150	57*
CCN(CC(=O)Nc1ccccc1-c1ccccc1)Cc1nc2ccccc2c(=O)[nH]1	97	103	7
CCc1cc(C(=O)OC)c(NC(=O)CN2CCN(C(=O)c3ccco3)CC2)s1	111	223	nt
CCc1ccc2c(CN(C)Cc3ccccc3OC)cc(=O)oc2c1	104	87	nt
Nc1ccccc1-c1nc2ccccc2s1	85	227	-39
CCCCn1c(N)c(N(CCOC)C(=O)COC(=O)COc2ccc(CC)cc2)c(=O)[nH]c1=O	85	309	nt
CCN(C(=O)Cn1c(=O)oc2ccccc21)c1cccc(C(F)(F)F)c1	116	52*	-6
CCCC[C@@H]1C[C@H]1[C@@H](NC(=O)c1cccs1)c1ccc(C(F)(F)F)cc1	97	454	nt
CCN(CC)CCNC(=O)c1ccc(NC(C)=O)cc1	101	383	2
Cc1nn(-c2ccccc2)c(Cl)c1/C=N/NC(=O)c1ccco1	119	442	nt
Cc1cc(Cl)ccc1NC(=O)COC(=O)CCNS(=O)(=O)c1ccccc1	102	0.0*	nt
O=C(COc1ccc2c(c1)oc(=O)c1ccccc12)NCCN1CCOCC1	95	336	nt
CCN(CC)CCNC(=O)c1ccc(NC(=O)c2ccc(C(=O)c3ccccc3)cc2)cc1	86	76*	nt
O=C(CN1CCN(c2ccc([N+](=O)[O-])cc2)CC1)Nc1nccs1	95	476	-9
CN(C(=O)COC(=O)c1cccc(NS(=O)(=O)c2ccc(F)c(F)c2)c1)C1CCS(=O)(=O)C1 (stereo not given)	93	19*	-4
SMILES	Yeast superoxide	T cell HTS	S1P3 antag
CCOC(=O)c1ccccc1NC(=O)Cn1c(-c2nonc2N)nc2ccccc21	99	336	56*
CC(=C/C(=O)O)/C=C/c1ccc(Cl)o1	92	392	nt
Cc1cc(C)nc(SCC(=O)NNC(=O)c2cccs2)n1	114	392	-8
CCc1c(C)sc2nc3c(C(=O)N4CCOCC4)cc(C(=O)c4ccccc4O)cn3c(=O)c12	87	202	-5
COc1ccc2c(c1)C(c1ccc([N+](=O)[O-])cc1)=NNC(c1ccco1)=N2	92	0.0*	nt
COc1ccc(S(=O)(=O)Nc2cc(C)ccn2)cc1OC	80	405	115*
Cc1ccc2c(=O)n3c(nc2c1)C(Cc1ccccc1)NC(=O)c1cc(Cl)ccc1-3 (stereo not given)	108	0.0*	nt
CCN1/C(=C/c2ccc3cc(C)ccc3[n+]2C)Sc2ccc3sccc3c21	nt	nt	-1
CC(=O)N1CCC(=NNC(=O)c2cc3ccccc3cc2O)CC1	99	352	nt
COc1ccc(CNC(=O)C(C)n2ccc3cc(S(=O)(=O)N4CCCCCC4)ccc32)cc1 (stereo not given)	75	340	nt
COc1cccc(NC(=S)NC(=O)/C=C/c2ccc(F)cc2)c1	92	593	nt
O=C(CSc1nnnn1C1CCCCC1)Nc1ccccc1F	101	64	-12
CCN(CC)S(=O)(=O)c1cc(NC(=O)CNc2cccc(S(=O)(=O)N3CCOCC3)c2)ccc1C	106	559	nt
